Experimental data: ChEMBL document CHEMBL4265871, “Novel alkylated azoles as potent antifungals” (Eur J Med Chem, 2017)
≈ marks a conversion by molar mass, not a printed value.

Tests used:
Nakaseomyces glabratus = experiment: Antifungal activity against Candida glabrata ATCC 2001 incubated for 48 hrs by modified CLSI M27-A3 protocol based method; assay type: functional; conditions: ATCC 2001, 48 h
Candida albicans [1] = experiment: Antifungal activity against ITC and FLC-resistant Candida albicans ATCC MYA-1003 incubated for 48 hrs by modified CLSI M27-A3 protocol based method; assay type: functional; conditions: ATCC MYA-1003, 48 h
Method in brief: (§1)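 Because these Candida strains show trailing growth, MIC-2 was read, meaning 50% growth inhibition. Caspofungin and voriconazole were tested here; other controls came from earlier work.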

Candida albicans [2] = experiment: Antifungal activity against ITC and FLC-resistant Candida albicans ATCC 1237 incubated for 48 hrs by modified CLSI M27-A3 protocol based method; assay type: functional; conditions: ATCC 1237, 48 h; method in brief: as §1
Candida albicans [3] = experiment: Antifungal activity against Candida albicans ATCC 64124 incubated for 48 hrs by modified CLSI M27-A3 protocol based method; assay type: functional; conditions: ATCC 64124, 48 h
Candida albicans [4] = experiment: Antifungal activity against Candida albicans ATCC 10231 incubated for 48 hrs by modified CLSI M27-A3 protocol based method; assay type: functional; conditions: ATCC 10231, 48 h, read-out: MIC100
Method in brief: (§2)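 For C. albicans ATCC 10231, C. krusei ATCC 6258 and C. parapsilosis ATCC 22019, MIC-0 was read, meaning complete growth inhibition. For azole controls, MIC-2 (50% growth inhibition) was reported instead. Caspofungin and voriconazole were tested here; other controls came from earlier work.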

Aspergillus terreus = experiment: Antifungal activity against Aspergillus terreus ATCC MYA-3633 incubated for 48 hrs by CLSI M38-A2 protocol based method; assay type: functional; conditions: ATCC MYA-3633, 48 h, read-out: MIC100
Pichia kudriavzevii = experiment: Antifungal activity against Candida krusei ATCC 6258 incubated for 48 hrs by modified CLSI M27-A3 protocol based method; assay type: functional; conditions: ATCC 6258, 48 h, read-out: MIC100; method in brief: as §2
Candida albicans [5] = experiment: Antifungal activity against ITC and FLC-susceptible Candida albicans ATCC MYA-2876 incubated for 48 hrs by modified CLSI M27-A3 protocol based method; assay type: functional; conditions: ATCC MYA-2876, 48 h; for MIC: read-out: MIC100; method in brief: as §1
Aspergillus nidulans = experiment: Antifungal activity against Aspergillus nidulans ATCC 38163 incubated for 48 hrs by CLSI M38-A2 protocol based method; assay type: functional; conditions: ATCC 38163, 48 h, read-out: MIC100
Aspergillus flavus = experiment: Antifungal activity against Aspergillus flavus ATCC MYA-3631 incubated for 48 hrs by CLSI M38-A2 protocol based method; assay type: functional; conditions: ATCC MYA-3631, 48 h, read-out: MIC100
Candida albicans [6] = experiment: Antifungal activity against ITC and FLC-susceptible Candida albicans ATCC MYA-2310 incubated for 48 hrs by modified CLSI M27-A3 protocol based method; assay type: functional; conditions: ATCC MYA-2310, 48 h; for MIC: read-out: MIC100
Candida parapsilosis = experiment: Antifungal activity against Candida parapsilosis ATCC 22019 incubated for 48 hrs by modified CLSI M27-A3 protocol based method; assay type: functional; conditions: Lodderomyces parapsilosis, ATCC 22019, 48 h; read-out: MIC100; method in brief: as §2
Candida albicans [7] = experiment: Antifungal activity against ITC and FLC-resistant Candida albicans ATCC MYA-90819 incubated for 48 hrs by modified CLSI M27-A3 protocol based method; assay type: functional; conditions: ATCC MYA-90819, 48 h
[8] = Hemolytic activity in mouse erythrocytes assessed as hemolysis level at 125 ug/ml incubated for 1 hr at 37 degC; assay type: ADME, cell-based, Erythrocyte; conditions: read-out: Activity
Method in brief: (§3)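 Mouse erythrocytes incubated 1 h at 37 °C with test agents over 1.95 to 125 µg/mL. Percent lysis is read for each concentration.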

[9] = Hemolytic activity in mouse erythrocytes assessed as hemolysis level at 7.8 ug/ml incubated for 1 hr at 37 degC; assay type: ADME, cell-based, Erythrocyte; conditions: read-out: Activity; method in brief: as §3
A549 = experiment: Toxicity in human A549 cells assessed as cell viability at 15.6 ug/ml incubated for 24 hrs by resazurin dye based assay; conditions: a549, 24 h
[10] = Hemolytic activity in mouse erythrocytes assessed as hemolysis level at 31.3 ug/ml incubated for 1 hr at 37 degC; assay type: ADME, cell-based, Erythrocyte; conditions: read-out: Activity; method in brief: as §3
[11] = Hemolytic activity in mouse erythrocytes assessed as hemolysis level at 15.6 ug/ml incubated for 1 hr at 37 degC; assay type: ADME, cell-based, Erythrocyte; conditions: read-out: Activity; method in brief: as §3
[12] = Hemolytic activity in mouse erythrocytes assessed as hemolysis level at 1.95 ug/ml incubated for 1 hr at 37 degC; assay type: ADME, cell-based, Erythrocyte; conditions: read-out: Activity; method in brief: as §3
in vitro = conditions: mouse, erythrocyte
[13] = Hemolytic activity in mouse erythrocytes assessed as hemolysis level at 3.9 ug/ml incubated for 1 hr at 37 degC; assay type: ADME, cell-based, Erythrocyte; conditions: read-out: Activity; method in brief: as §3
BEAS-2B = experiment: Toxicity in human BEAS2B cells assessed as cell viability at 15.6 ug/ml incubated for 24 hrs by resazurin dye based assay

## CCC(O)(Cn1cncn1)c1ccc(Cl)cc1Cl (configuration not stated)
Nakaseomyces glabratus
  MIC50: 13.6 µM (≈ 3.89 µg/mL)
Candida albicans [1]
  MIC50: 6.8 µM (≈ 1.95 µg/mL)
Candida albicans [2]
  MIC50: 3.4 µM (≈ 0.973 µg/mL)
Candida albicans [3]
  MIC50: > 109 µM
Candida albicans [4]
  MIC: 13.6 µM (≈ 3.89 µg/mL)
Aspergillus terreus
  MIC: 13.6 µM (≈ 3.89 µg/mL)
Pichia kudriavzevii
  MIC: 3.4 µM (≈ 0.973 µg/mL)
Candida albicans [5]
  MIC50: 3.4 µM (≈ 0.973 µg/mL)
Aspergillus nidulans
  MIC: 27.3 µM (≈ 7.81 µg/mL)
Aspergillus flavus
  MIC: 54.5 µM (≈ 15.6 µg/mL)
Candida albicans [6]
  MIC50: 3.4 µM (≈ 0.973 µg/mL)
Candida parapsilosis
  MIC: < 0.1 µM
Candida albicans [7]
  MIC50: 0.84 µM (≈ 0.24 µg/mL)

## CCCCCCC(O)(Cn1cncn1)c1cccc(Cl)c1 (configuration not stated)
Nakaseomyces glabratus
  MIC50: > 102 µM
Candida albicans [1]
  MIC50: > 102 µM
Candida albicans [2]
  MIC50: 25.3 µM (≈ 7.79 µg/mL)
Candida albicans [3]
  MIC50: 102 µM (≈ 31.3 µg/mL)
Candida albicans [4]
  MIC: > 102 µM
Aspergillus terreus
  MIC: > 102 µM
Pichia kudriavzevii
  MIC: > 102 µM
Candida albicans [5]
  MIC50: > 102 µM
Aspergillus nidulans
  MIC: 12.7 µM (≈ 3.91 µg/mL)
Aspergillus flavus
  MIC: > 102 µM
Candida albicans [6]
  MIC50: 25.3 µM (≈ 7.79 µg/mL)
Candida parapsilosis
  MIC: > 102 µM
Candida albicans [7]
  MIC50: 25.3 µM (≈ 7.79 µg/mL)

## C[C@@H]1[C@H](O)[C@@H](C)/C=C/C=C/C=C/C=C/C=C/C=C/C=C/[C@H](O[C@@H]2O[C@H](C)[C@@H](O)[C@H](N)[C@@H]2O)C[C@@H]2O[C@](O)(C[C@@H](O)C[C@@H](O)[C@H](O)CC[C@@H](O)C[C@@H](O)CC(=O)O[C@H]1C)C[C@H](O)[C@H]2C(=O)O [AMPHOTERICIN B]
Nakaseomyces glabratus
  MIC: 2.1 µM (≈ 1.94 µg/mL)
[8]
  hemolysis at 1 h, 125 ug/ml: 92.6%
Aspergillus terreus
  MIC: 4.2 µM (≈ 3.88 µg/mL)
Candida albicans [5]
  MIC: 2.1 µM (≈ 1.94 µg/mL)
[9]
  hemolysis at 1 h, 7.8 ug/ml: 3.7%
A549
  viability: 30%
Aspergillus nidulans
  MIC: 16.9 µM (≈ 15.6 µg/mL)
[10]
  hemolysis at 1 h, 31.3 ug/ml: 80%
[11]
  hemolysis at 1 h, 15.6 ug/ml: 32%
[12]
  hemolysis at 1 h, 1.95 ug/ml: 1.7%
Candida albicans [6]
  MIC: 2.1 µM (≈ 1.94 µg/mL)
In vitro
  hemolysis at 1 h: 90.3%
Candida parapsilosis
  MIC: 2.1 µM (≈ 1.94 µg/mL)
[13]
  hemolysis at 1 h, 3.9 ug/ml: 3.4%
BEAS-2B
  viability: 30%
Candida albicans [7]
  MIC: 1.1 µM (≈ 1.02 µg/mL)

## CCC(O)(Cn1cncn1)c1ccc(F)cc1F (configuration not stated)
Nakaseomyces glabratus
  MIC50: > 124 µM
Candida albicans [1]
  MIC50: 30.8 µM (≈ 7.8 µg/mL)
Candida albicans [2]
  MIC50: > 124 µM
Candida albicans [3]
  MIC50: > 124 µM
Candida albicans [4]
  MIC: 61.6 µM (≈ 15.6 µg/mL)
Aspergillus terreus
  MIC: > 124 µM
Pichia kudriavzevii
  MIC: 30.8 µM (≈ 7.8 µg/mL)
Candida albicans [5]
  MIC50: 61.6 µM (≈ 15.6 µg/mL)
Aspergillus nidulans
  MIC: 124 µM (≈ 31.3 µg/mL)
Aspergillus flavus
  MIC: > 124 µM
Candida albicans [6]
  MIC50: > 124 µM
Candida parapsilosis
  MIC: 1.9 µM (≈ 0.481 µg/mL)
Candida albicans [7]
  MIC50: 124 µM (≈ 31.3 µg/mL)

## CCCC(O)(Cn1cncn1)c1ccc(F)cc1F (configuration not stated)
Nakaseomyces glabratus
  MIC50: > 117 µM
Candida albicans [1]
  MIC50: 14.6 µM (≈ 3.9 µg/mL)
Candida albicans [2]
  MIC50: 117 µM (≈ 31.3 µg/mL)
Candida albicans [3]
  MIC50: 117 µM (≈ 31.3 µg/mL)
Candida albicans [4]
  MIC: 14.6 µM (≈ 3.9 µg/mL)
Aspergillus terreus
  MIC: 58.4 µM (≈ 15.6 µg/mL)
Pichia kudriavzevii
  MIC: 0.22 µM (≈ 0.0588 µg/mL)
Candida albicans [5]
  MIC50: 58.4 µM (≈ 15.6 µg/mL)
Aspergillus nidulans
  MIC: 29.2 µM (≈ 7.8 µg/mL)
Aspergillus flavus
  MIC: > 117 µM
Candida albicans [6]
  MIC50: 29.2 µM (≈ 7.8 µg/mL)
Candida parapsilosis
  MIC: 0.22 µM (≈ 0.0588 µg/mL)
Candida albicans [7]
  MIC50: 58.4 µM (≈ 15.6 µg/mL)

## CC(O)(Cn1cncn1)c1ccc(Cl)cc1Cl (configuration not stated)
Nakaseomyces glabratus
  MIC50: 14.3 µM (≈ 3.89 µg/mL)
Candida albicans [1]
  MIC50: > 115 µM
Candida albicans [2]
  MIC50: > 115 µM
Candida albicans [3]
  MIC50: > 115 µM
Candida albicans [4]
  MIC: > 115 µM
Aspergillus terreus
  MIC: > 115 µM
Pichia kudriavzevii
  MIC: 14.3 µM (≈ 3.89 µg/mL)
Candida albicans [5]
  MIC50: 28.7 µM (≈ 7.81 µg/mL)
Aspergillus nidulans
  MIC: 7.2 µM (≈ 1.96 µg/mL)
Aspergillus flavus
  MIC: > 115 µM
Candida albicans [6]
  MIC50: > 115 µM
Candida parapsilosis
  MIC: 0.88 µM (≈ 0.239 µg/mL)
Candida albicans [7]
  MIC50: 7.2 µM (≈ 1.96 µg/mL)

## CC(O)(Cn1cncn1)c1ccc(F)cc1F (configuration not stated)
Nakaseomyces glabratus
  MIC50: > 131 µM
Candida albicans [1]
  MIC50: 65.2 µM (≈ 15.6 µg/mL)
Candida albicans [2]
  MIC50: > 131 µM
Candida albicans [3]
  MIC50: > 131 µM
Candida albicans [4]
  MIC: > 131 µM
Aspergillus terreus
  MIC: > 131 µM
Pichia kudriavzevii
  MIC: > 131 µM
Candida albicans [5]
  MIC50: > 131 µM
Aspergillus nidulans
  MIC: 131 µM (≈ 31.3 µg/mL)
Aspergillus flavus
  MIC: > 131 µM
Candida albicans [6]
  MIC50: > 131 µM
Candida parapsilosis
  MIC: 16.3 µM (≈ 3.9 µg/mL)
Candida albicans [7]
  MIC50: > 131 µM

## CC[C@H](C)C[C@H](C)CCCCCCCCC(=O)N[C@H]1C[C@@H](O)[C@@H](NCCN)NC(=O)[C@@H]2[C@@H](O)CCN2C(=O)[C@H]([C@H](O)CCN)NC(=O)[C@H]([C@H](O)[C@@H](O)c2ccc(O)cc2)NC(=O)[C@@H]2C[C@@H](O)CN2C(=O)[C@H]([C@@H](C)O)NC1=O [CASPOFUNGIN]
Nakaseomyces glabratus
  MIC: 0.05 µM (≈ 0.0547 µg/mL)
Candida albicans [1]; read-out: MIC100
  MIC: 0.4 µM (≈ 0.437 µg/mL)
Candida albicans [2]; read-out: MIC100
  MIC: 0.2 µM (≈ 0.219 µg/mL)
Candida albicans [3]
  MIC: 0.2 µM (≈ 0.219 µg/mL)
Candida albicans [4]
  MIC: 0.8 µM (≈ 0.875 µg/mL)
Aspergillus terreus
  MIC: > 25.8 µM
Pichia kudriavzevii
  MIC: 0.4 µM (≈ 0.437 µg/mL)
Candida albicans [5]
  MIC: 0.05 µM (≈ 0.0547 µg/mL)
Aspergillus nidulans
  MIC: > 26 µM
Aspergillus flavus
  MIC: > 25.8 µM
Candida albicans [6]
  MIC: 0.1 µM (≈ 0.109 µg/mL)
Candida parapsilosis
  MIC: 1.6 µM (≈ 1.75 µg/mL)
Candida albicans [7]
  MIC: 0.1 µM (≈ 0.109 µg/mL)
